Measured values reported in ChEMBL document CHEMBL4138156, “Indole and Benzimidazole Bichalcophenes: Synthesis, DNA Binding and Antiparasitic Activity” (Eur J Med Chem, 2018).
Calls of active or inactive are those of the source. No cut-off for these calls is given here.

How the values were obtained:
[1] = Binding affinity to poly(dA).poly(dT) DNA minor groove (unknown origin) assessed as positive induced CD signal at DNA:compound molar ratio of 20:2 to 20:10 by CD spectra analysis; format: nucleic-acid assay
Outline: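 Poly(dA).poly(dT) at 20 μM was titrated with compound at 25 °C in 10 mM MES, 100 mM NaCl, 1 mM EDTA, pH 7.4. CD spectra were recorded at different compound-to-DNA ratios.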

[2] = Selectivity index, ratio of IC50 for rat L6 cells to IC50 for Plasmodium falciparum K1 infected in human erythrocytes; format: toxicity, cell-based; details: read-out: Ratio IC50
Outline: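 Ratio of IC50 in cultured L6 rat myoblast cells (cytotoxicity) to IC50 in an in vitro viability assay against chloroquine-resistant P. falciparum strain K1. P. falciparum IC50 values are the average of duplicate determinations.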

[3] = test system: Trypanosoma brucei rhodesiense; test: Antiprotozoal activity against bloodstream forms of Trypanosoma brucei rhodesiense STIB900 infected in NMR1 mouse at 5 mg/kg, ip administered daily for 4 consecutive days starting from day 3 to 6 post infection; format: functional
Outline: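 STIB900 acute-stage mouse infection model for T. b. rhodesiense (mimics acute African sleeping sickness). Dosing was 4 × 5 mg/kg i.p. The outcome was scored as cure of infected mice.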

[4] = test system: Poly(dA-dT)oligonucleotide; test: Binding affinity to poly(dA-dT)n DNA (unknown origin) assessed as change in melting temperature at 0.3 molar ratio of compound:DNA by spectrophotometric analysis; format: nucleic-acid assay
Outline: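 UV thermal melting of poly(dA-dT) in CAC 10 buffer (10 mM cacodylic acid, 1 mM EDTA, 100 mM NaCl, NaOH to pH 7.0) was run in 1 cm quartz cuvettes, ramping at 0.5 °C/min. DNA concentration was set from A260, with 0.3 mol compound per mol DNA and DNA alone as control. ΔTm was taken from the peak of the first-derivative (dA/dT) curves.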

SMILES | Activity [1] | selectivity ratio [2] | Activity [3] | ΔTm [4] [°C]
N=C(N)c1ccc2nc(-c3ccc(-c4ccc(C(=N)N)o4)o3)[nH]c2c1 | Active |  |  | 
N=C(N)c1ccc2cc(-c3ccc(-c4ccc(C(=N)N)o4)o3)[nH]c2c1 | Active | 1000 | inactive | 
N=C(N)c1ccc2nc(-c3ccc(-c4ccc(C(=N)N)s4)o3)[nH]c2c1 | Active |  |  | 
N=C(N)c1ccc2nc(-c3ccc(-c4ccc(C(=N)N)s4)s3)[nH]c2c1 | Active |  |  | > 30
N=C(N)c1ccc2cc(-c3ccc(-c4ccc(C(=N)N)s4)s3)[nH]c2c1 | Active |  | inactive | > 30
N=C(N)c1ccc2cc(-c3ccc(-c4ccc(C(=N)N)s4)o3)[nH]c2c1 |  |  | inactive | > 30
